In paper PMC9245008 (ACS chemical biology, 2022):

How the values were obtained:
CIA mouse model = CIA mouse model of inflammatory arthritis; type: in vivo, DBA/1 mice
Method in brief: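 Type II collagen emulsified 1:1 with Freund's complete adjuvant; mice anaesthetised with isoflurane and given intradermal tail-base injections (400 μg collagen total) on days 0 and 21, then randomised by body weight on day 21.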

[1] = test system: IL-1β expression in THP-1 cells; assay: Cytokine dose–response curves in THP-1 cells; type: cell-based, human; conditions: read-out: IC50 IL-1β expression; LPS-stimulated THP-1, 24 h
Method in brief: (§1)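 THP-1 cells differentiated with PMA (100 nM) for up to 72 h, then rested 24 h in PMA-free RPMI. Pretreated with test compound (3.2 nM–32 μM) or DMSO vehicle, then stimulated with LPS (10 ng/mL). After 24 h, TNF, IL-6 and IL-1β in supernatant measured by Luminex and expressed as percent of vehicle control; n = 3.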

CK1γ2 = CK1γ2 (Homo sapiens, UniProt P78368); assay: MRC Dundee kinase panel screen at 10 μM; type: biochemical
CSNK1G2 = CSNK1G2 (Homo sapiens, UniProt P78368); assay: Dose–response of top 10 kinase hits; type: biochemical; conditions: read-out: IC50 CSNK1G2, n = 2
CLK2 = CLK2 (Homo sapiens, UniProt P49760); assay: Dose–response of top 10 kinase hits; type: biochemical
MLK1 = MLK1 (Homo sapiens, UniProt P80192); assay: Dose–response of top 10 kinase hits; type: biochemical; conditions: read-out: IC50 MLK1, n = 2
MAP4K5 [2] = molecular target: T1, MAP4K5 (Homo sapiens, UniProt Q9Y4K4); assay: Dose–response of top 10 kinase hits; type: biochemical; conditions: read-out: IC50 MAP4K5, n = 2
TAK1 [3] = molecular target: T2, TAK1 (Homo sapiens, UniProt O43318); assay: Potency of takinib analogues against TAK1; type: biochemical
T2 sequence (O43318 1-303 limits assumed): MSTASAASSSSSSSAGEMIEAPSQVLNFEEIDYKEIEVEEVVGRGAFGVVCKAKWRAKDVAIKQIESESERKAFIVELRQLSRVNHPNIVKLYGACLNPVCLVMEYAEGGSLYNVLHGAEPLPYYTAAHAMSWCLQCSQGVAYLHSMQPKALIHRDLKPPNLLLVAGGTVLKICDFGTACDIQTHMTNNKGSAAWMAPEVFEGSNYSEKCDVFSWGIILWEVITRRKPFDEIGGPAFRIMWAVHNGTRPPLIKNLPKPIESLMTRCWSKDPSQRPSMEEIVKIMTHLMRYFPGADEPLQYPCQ

CAMKKβ−1 = CAMKKβ−1 (Homo sapiens, UniProt Q96RR4); assay: Dose–response of top 10 kinase hits; type: biochemical; conditions: read-out: IC50 CAMKKβ−1, n = 2
MAP4K5 [4] = molecular target: T1, MAP4K5; assay: MRC Dundee kinase panel screen at 10 μM; type: biochemical
ULK2 = molecular target: T3, ULK2 (Homo sapiens, UniProt Q8IYT8); assay: MRC Dundee kinase panel screen at 10 μM; type: biochemical
T3 sequence (Q8IYT8 1-1036): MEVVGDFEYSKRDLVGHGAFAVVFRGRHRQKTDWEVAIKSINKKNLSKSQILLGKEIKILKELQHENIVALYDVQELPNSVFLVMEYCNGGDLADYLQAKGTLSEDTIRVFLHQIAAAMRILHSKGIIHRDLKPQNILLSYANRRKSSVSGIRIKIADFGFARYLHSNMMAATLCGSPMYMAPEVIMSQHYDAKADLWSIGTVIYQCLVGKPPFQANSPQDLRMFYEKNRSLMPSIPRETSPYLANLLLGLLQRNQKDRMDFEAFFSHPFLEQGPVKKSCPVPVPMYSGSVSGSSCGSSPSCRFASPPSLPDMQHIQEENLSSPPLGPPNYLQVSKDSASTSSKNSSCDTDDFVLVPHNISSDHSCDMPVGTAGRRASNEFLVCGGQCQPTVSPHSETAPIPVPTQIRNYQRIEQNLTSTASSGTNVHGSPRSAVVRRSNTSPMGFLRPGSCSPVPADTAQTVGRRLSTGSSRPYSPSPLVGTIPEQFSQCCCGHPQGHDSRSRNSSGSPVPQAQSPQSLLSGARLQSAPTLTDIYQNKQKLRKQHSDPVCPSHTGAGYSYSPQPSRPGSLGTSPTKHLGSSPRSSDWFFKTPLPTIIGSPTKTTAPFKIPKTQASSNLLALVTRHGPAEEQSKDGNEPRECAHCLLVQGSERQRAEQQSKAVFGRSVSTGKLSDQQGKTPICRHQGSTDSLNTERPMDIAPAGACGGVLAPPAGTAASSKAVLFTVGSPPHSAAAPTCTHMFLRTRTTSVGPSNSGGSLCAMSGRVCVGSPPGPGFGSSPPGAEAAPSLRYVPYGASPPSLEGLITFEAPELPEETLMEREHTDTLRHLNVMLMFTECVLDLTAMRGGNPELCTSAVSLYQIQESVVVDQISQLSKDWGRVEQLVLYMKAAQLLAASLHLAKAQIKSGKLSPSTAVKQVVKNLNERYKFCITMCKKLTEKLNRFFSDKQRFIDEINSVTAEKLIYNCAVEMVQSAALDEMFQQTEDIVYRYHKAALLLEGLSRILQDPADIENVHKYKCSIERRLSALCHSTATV

TAK1 [5] = molecular target: T4, TAK1 (Homo sapiens, UniProt O43318); assay: MRC Dundee kinase panel screen at 10 μM; type: biochemical
T4 sequence (O43318 with tags, fused parts or gaps limits assumed): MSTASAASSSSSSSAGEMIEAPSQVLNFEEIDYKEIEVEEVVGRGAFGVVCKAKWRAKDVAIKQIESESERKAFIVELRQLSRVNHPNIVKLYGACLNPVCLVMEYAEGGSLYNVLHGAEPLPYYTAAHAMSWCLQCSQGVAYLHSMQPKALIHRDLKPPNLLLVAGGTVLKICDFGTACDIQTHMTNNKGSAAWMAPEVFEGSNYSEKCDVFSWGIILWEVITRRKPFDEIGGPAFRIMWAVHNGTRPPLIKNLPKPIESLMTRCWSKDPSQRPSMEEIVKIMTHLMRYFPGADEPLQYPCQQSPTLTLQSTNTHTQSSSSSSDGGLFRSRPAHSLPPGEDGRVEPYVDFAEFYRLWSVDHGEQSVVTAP

[6] = test system: TNF expression in THP-1 cells; assay: Cytokine dose–response curves in THP-1 cells; type: cell-based, human; conditions: read-out: IC50 TNF expression; LPS-stimulated THP-1, 24 h
Method in brief: as §1

[7] = 50 mg/kg IP, all joints (paws and knees), vs vehicle

T1 sequence (Q9Y4K4 whole entry): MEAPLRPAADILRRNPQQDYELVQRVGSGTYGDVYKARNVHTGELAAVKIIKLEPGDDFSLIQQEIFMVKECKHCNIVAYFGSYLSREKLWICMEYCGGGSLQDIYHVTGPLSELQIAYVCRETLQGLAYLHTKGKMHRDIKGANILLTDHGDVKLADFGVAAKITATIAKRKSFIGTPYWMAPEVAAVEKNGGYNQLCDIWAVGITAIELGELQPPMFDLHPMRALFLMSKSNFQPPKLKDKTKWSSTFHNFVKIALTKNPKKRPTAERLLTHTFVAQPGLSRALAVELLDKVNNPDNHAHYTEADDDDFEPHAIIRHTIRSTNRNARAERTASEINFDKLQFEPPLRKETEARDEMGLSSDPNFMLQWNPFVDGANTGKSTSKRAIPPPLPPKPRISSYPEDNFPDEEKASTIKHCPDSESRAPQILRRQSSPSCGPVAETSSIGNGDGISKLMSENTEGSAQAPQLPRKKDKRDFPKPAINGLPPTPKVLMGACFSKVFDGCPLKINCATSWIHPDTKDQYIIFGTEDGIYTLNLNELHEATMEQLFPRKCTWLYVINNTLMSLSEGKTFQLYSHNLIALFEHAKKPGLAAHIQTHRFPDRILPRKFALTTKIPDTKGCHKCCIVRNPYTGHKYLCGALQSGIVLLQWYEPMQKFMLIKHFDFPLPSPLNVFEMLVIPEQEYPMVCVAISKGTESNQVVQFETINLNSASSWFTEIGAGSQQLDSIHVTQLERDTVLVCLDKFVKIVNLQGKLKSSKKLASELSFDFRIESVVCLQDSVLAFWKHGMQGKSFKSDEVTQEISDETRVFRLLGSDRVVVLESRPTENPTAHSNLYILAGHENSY
CLK2, sequence (P49760 whole entry): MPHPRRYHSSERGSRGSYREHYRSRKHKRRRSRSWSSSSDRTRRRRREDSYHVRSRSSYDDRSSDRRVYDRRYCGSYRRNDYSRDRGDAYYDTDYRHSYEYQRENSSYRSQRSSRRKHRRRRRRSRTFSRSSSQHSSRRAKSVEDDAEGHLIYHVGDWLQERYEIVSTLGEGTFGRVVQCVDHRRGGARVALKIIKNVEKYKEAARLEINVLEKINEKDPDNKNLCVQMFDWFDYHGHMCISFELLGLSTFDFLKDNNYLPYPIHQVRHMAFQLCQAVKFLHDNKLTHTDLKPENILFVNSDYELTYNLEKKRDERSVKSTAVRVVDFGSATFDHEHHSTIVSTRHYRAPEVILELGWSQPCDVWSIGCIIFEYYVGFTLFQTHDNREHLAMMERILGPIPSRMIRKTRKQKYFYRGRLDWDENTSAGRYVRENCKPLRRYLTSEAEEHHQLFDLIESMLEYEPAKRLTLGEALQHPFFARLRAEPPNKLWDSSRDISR
MLK1, sequence (P80192 whole entry): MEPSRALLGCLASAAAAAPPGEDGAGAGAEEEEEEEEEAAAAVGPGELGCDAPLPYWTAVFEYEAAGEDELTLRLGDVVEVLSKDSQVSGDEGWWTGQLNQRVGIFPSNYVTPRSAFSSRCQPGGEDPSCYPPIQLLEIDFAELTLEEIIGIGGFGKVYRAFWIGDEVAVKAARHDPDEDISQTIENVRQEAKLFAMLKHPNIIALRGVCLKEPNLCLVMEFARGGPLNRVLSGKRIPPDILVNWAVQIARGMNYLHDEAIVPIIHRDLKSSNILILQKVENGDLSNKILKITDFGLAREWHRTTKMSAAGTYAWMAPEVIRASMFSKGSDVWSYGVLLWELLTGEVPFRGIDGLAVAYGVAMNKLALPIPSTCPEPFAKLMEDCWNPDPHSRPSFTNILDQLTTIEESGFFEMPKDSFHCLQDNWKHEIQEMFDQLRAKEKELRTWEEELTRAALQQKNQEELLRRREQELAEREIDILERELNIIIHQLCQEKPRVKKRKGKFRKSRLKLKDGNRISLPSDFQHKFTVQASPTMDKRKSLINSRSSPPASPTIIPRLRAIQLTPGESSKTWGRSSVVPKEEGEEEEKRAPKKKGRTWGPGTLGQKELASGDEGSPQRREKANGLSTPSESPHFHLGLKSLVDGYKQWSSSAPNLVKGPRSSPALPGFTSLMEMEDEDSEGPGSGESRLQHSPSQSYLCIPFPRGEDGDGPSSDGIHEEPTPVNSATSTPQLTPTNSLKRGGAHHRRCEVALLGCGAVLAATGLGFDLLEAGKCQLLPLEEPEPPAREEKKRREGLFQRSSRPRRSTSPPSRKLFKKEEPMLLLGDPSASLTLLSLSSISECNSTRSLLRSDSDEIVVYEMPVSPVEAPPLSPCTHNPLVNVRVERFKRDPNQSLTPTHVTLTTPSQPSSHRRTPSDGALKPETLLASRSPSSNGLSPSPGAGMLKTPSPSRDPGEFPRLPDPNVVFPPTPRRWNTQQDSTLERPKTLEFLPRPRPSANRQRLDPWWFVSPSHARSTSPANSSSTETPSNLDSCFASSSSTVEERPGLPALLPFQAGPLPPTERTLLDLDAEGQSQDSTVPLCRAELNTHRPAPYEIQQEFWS
CAMKKβ−1, sequence (Q96RR4 whole entry): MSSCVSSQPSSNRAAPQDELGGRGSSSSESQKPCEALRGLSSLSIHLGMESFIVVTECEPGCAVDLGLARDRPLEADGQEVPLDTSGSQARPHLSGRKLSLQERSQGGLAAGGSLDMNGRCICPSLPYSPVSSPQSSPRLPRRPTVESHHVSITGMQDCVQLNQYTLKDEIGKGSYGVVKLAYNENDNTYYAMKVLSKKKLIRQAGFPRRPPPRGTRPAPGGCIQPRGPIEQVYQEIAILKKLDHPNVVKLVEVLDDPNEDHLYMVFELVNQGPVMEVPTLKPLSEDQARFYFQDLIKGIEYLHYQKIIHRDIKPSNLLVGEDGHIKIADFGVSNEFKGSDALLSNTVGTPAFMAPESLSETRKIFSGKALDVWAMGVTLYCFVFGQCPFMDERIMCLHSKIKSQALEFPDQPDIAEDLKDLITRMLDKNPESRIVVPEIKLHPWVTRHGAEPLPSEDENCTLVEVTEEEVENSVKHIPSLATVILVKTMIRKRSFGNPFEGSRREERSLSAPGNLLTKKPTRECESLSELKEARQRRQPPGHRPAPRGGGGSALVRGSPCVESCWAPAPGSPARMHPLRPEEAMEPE
CSNK1G2, sequence (P78368 whole entry): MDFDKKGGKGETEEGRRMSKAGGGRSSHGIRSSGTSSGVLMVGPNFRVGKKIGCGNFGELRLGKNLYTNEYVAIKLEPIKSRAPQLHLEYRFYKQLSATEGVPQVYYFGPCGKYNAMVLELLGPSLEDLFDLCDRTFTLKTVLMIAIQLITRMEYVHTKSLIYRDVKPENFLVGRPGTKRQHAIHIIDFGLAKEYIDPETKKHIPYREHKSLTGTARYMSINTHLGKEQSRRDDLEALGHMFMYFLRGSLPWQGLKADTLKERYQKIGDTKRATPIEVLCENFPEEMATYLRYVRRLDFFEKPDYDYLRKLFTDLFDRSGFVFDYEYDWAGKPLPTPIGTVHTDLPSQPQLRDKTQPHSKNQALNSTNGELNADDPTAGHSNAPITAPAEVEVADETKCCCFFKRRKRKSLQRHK
CK1γ2, sequence (P78368 whole entry): as above

For CCCn1c(NC(=O)c2cccc(C(N)=O)c2)nc2ccc(CN3CCCCC3)cc21 [HS-276], the “reduction of arthritic clinical score” value (CIA mouse model; 10 mg/kg QD PO) was 18%, the “reduction of disease clinical score” value (CIA mouse model; 25 mg/kg IP) was 36% and the “reduction of arthritic clinical score” value (CIA mouse model; 30 mg/kg QD PO) was 35%. For the same compound, the disease onset (CIA mouse model; 50 mg/kg IP) was “significantly delayed disease onset”, the “reduction of mean clinical score” value (CIA mouse model; 50 mg/kg IP) was 85% and the “reduction of bone resorption score” value (CIA mouse model; [7]) was 87%. The “reduction of cartilage damage score” value (CIA mouse model; [7]) was 76%, the “reduction of inflammation score” value (CIA mouse model; [7]) was 62% and the “reduction of pannus score” value (CIA mouse model; [7]) was 86%. For the same compound, the “reduction of periosteal bone formation score” value (CIA mouse model; [7]) was 93%, the clinical arthritis scores (CIA mouse model; 50 mg/kg, days 26 through 36, vs disease control) was “significantly reduced” and the “reduction of AUC of clinical arthritis scores” value (CIA mouse model; 50 mg/kg, vs disease control mice) was 85%. For the same compound, the disease onset (CIA mouse model; 10 and 30 mg/kg QD PO and 25 mg/kg IP, vs vehicle) was “did not significantly delay disease onset”, the disease incidence (CIA mouse model; day 36, 50 mg/kg IP, vehicle 92%) was 75% and the IC50 [1] was 234 nM. For the same compound, the enzymatic activity (CK1γ2) was < 15%, the IC50 (CSNK1G2) was 809 nM and the “TAK1 more potently inhibited than CLK2” value (CLK2; from dose–response IC50 values) was 3.6 fold. For the same compound, the IC50 (CLK2; read-out: IC50 CLK2, dose–response, n = 2) was 29 nM, the IC50 (MLK1) was 5580 nM and the IC50 (MAP4K5 [2]) was 124 nM. For the same compound, the Ki (TAK1 [3]; TAK1) was 2.5 nM, the IC50 (TAK1 [3]; read-out: TAK1 IC50) was 2.5 nM and the IC50 (CAMKKβ−1) was 1280 nM. The enzymatic activity (MAP4K5 [4]) was < 15%, the enzymatic activity (ULK2) was < 15% and the enzymatic activity (TAK1 [5]) was < 15%. It also gave an IC50 [6] of 138 nM.
